# Measured values: ChEMBL document CHEMBL4368918, “Structure-Based Design of Inhibitors Selective for Human Proteasome β2c or β2i Subunits” (J Med Chem, 2019)
# Activity calls are given as the source filed them. The rule behind the calls is not given here.
# How the values were obtained:
# [1] = target: T1, Proteasome subunit beta type-8 (Homo sapiens, UniProt P28062); test: Inhibition of 20S immunoproteasome beta 5 in human Raji cell lysates after 1 hr by competitive ABPP assay; type: subcellular, Lysate
# T1 sequence (P28062 whole entry): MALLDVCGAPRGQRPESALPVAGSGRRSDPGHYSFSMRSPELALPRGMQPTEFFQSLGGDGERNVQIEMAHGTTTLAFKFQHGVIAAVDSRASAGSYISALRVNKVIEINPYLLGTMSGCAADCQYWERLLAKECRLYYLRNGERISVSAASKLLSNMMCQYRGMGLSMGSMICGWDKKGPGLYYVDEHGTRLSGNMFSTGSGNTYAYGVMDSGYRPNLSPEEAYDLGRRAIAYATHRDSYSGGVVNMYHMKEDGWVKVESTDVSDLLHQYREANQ
# [2] = target: T1, Proteasome subunit beta type-8; test: Inhibition of 20S immunoproteasome beta 5 in human RPMI8226 cell lysates after 1 hr by coomassie brilliant blue staining-based fluorescence assay; type: subcellular, Lysate
# Summary of the method: (§1)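 Living RPMI-8226 cells were grown in RPMI-1640 with 10% FCS. Cells at (5–8)×10⁵ cells/mL were exposed to inhibitor for 1 h at 37 °C, washed in PBS and lysed on ice for 1 h in digitonin/ATP buffer. Residual activity was read by cocktail-ABP labeling, SDS-PAGE and fluorescence densitometry relative to mock, with Coomassie staining correcting for loading. IC50 came from three independent experiments.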
# [3] = target: Proteasome Macropain subunit (Homo sapiens) (UniProt P49721); conditions: Raji, Lysate, 1 uM
# [4] = target: T2, Proteasome subunit beta type-10 (Homo sapiens) (UniProt P40306); test: Inhibition of Morp-Ala-Tyr(O-C2H4-BODIPY(FL))-1-DecAla-EK binding to 20S immunoproteasome beta 2 in human Raji cell lysates at 1 uM in presence of 3-probe mixture by competitive ABPP assay; type: subcellular; conditions: Lysate
# T2 sequence (whole entry): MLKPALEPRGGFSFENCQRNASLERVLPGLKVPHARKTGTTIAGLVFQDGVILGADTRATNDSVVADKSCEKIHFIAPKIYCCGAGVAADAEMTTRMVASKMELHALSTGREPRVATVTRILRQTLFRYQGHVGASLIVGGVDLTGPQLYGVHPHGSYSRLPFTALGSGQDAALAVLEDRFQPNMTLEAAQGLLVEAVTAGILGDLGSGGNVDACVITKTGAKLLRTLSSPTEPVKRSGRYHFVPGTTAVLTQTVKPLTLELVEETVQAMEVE
# [5] = target: T2, Proteasome subunit beta type-10 (Homo sapiens); test: Inhibition of Morp-Ala-Tyr(O-C2H4-BODIPY(FL))-1-DecAla-EK binding to immunoproteasome beta 2 in human Raji cell lysates at 0.1 uM by competitive ABPP assay; type: subcellular; conditions: Lysate
# Summary of the method: (§2)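 Raji lysate was preincubated with inhibitor, then labeled with the BODIPY(FL) probe alone. β2i labeling was read by in-gel fluorescence at Cy2 settings after SDS-PAGE.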
# [6] = target: T3, Proteasome subunit beta type-10 (Homo sapiens, UniProt P40306); test: Inhibition of 20S immunoproteasome beta 2 in human Raji cell lysates after 1 hr by competitive ABPP assay; type: subcellular, Lysate
# T3 sequence (P40306 whole entry): T2 sequence (whole entry)
# [7] = target: T4, Proteasome subunit beta type-9 (Homo sapiens, UniProt P28065); test: Inhibition of 20S immunoproteasome beta 1 in human RPMI8226 cell lysates after 1 hr by coomassie brilliant blue staining-based fluorescence assay; type: subcellular, Lysate; summary of the method: as §1
# T4 sequence (P28065 whole entry): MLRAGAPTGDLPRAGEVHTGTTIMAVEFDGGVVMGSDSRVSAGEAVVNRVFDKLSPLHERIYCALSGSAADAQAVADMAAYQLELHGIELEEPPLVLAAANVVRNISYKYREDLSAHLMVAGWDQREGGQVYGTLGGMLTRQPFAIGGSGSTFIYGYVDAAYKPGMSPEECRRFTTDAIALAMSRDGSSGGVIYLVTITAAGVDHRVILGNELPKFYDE
# [8] = target: T3, Proteasome subunit beta type-10; test: Inhibition of 20S immunoproteasome beta 2 in human RPMI8226 cell lysates after 1 hr by coomassie brilliant blue staining-based fluorescence assay; type: subcellular, Lysate
# [9] = organism: Homo sapiens; test: Selectivity ratio of IC50 for 20S constitutive proteasome beta 5 chymotrypsin-like activity in human Raji cell lysates to IC50 for 20S constitutive proteasome beta 2 trypsin-like activity in human Raji cells; type: cell-based
# [10] = organism: Homo sapiens; test: Selectivity ratio of IC50 for 20S immunoproteasome beta 2 (unknown origin) to IC50 for 20S constitutive proteasome beta 2 trypsin-like activity (unknown origin)
# [11] = target: T4, Proteasome subunit beta type-9; test: Inhibition of 20S immunoproteasome beta 1 in human Raji cell lysates after 1 hr by competitive ABPP assay; type: subcellular, Lysate
# Summary of the method: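 Raji cells were sonicated in 3 volumes of Tris pH 7.5 lysis buffer containing DTT, MgCl₂, sucrose, 2 mM ATP and 0.05% digitonin. Lysate (5 μg protein, in buffer with 2 mM ATP and glycerol) was preincubated with inhibitor for 1 h at 37 °C, then with a cocktail of three fluorescent ABPs for 1 h. […] In-gel fluorescence densitometry was normalized to mock. IC50 came from the mean of three experiments.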
# [12] = target: T5, Proteasome Macropain subunit MB1 (Homo sapiens, UniProt P28074); test: Inhibition of 20S constitutive proteasome beta 5 chymotrypsin-like activity in human Raji cell lysates after 1 hr by competitive ABPP assay; type: subcellular, Lysate
# T5 sequence (P28074 whole entry): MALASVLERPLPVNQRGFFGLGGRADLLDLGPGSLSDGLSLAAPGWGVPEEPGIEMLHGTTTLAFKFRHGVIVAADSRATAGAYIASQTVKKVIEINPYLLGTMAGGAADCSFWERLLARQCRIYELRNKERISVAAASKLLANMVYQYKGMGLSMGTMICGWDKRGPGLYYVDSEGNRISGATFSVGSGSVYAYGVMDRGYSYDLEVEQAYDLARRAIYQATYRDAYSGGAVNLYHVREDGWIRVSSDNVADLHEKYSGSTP
# [13] = target: T5, Proteasome Macropain subunit MB1; test: Inhibition of 20S constitutive proteasome beta 5 chymotrypsin-like activity in human RPMI8226 cell lysates after 1 hr by coomassie brilliant blue staining-based fluorescence assay; type: subcellular, Lysate
# Summary of the method: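 Cells at (5–8)×10⁵ cells/mL were exposed to inhibitor for 1 h at 37 °C, washed in PBS and lysed on ice for 1 h in digitonin/ATP buffer. Residual activity was read by cocktail-ABP labeling, SDS-PAGE and fluorescence densitometry relative to mock, with Coomassie staining correcting for loading. IC50 came from three independent experiments.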
# [14] = organism: Homo sapiens; test: Selectivity ratio of IC50 for 20S constitutive proteasome beta 1 caspase-like activity in human Raji cell lysates to IC50 for 20S constitutive proteasome beta 2 trypsin-like activity in human Raji cells; type: cell-based
# [15] = target: T6, Proteasome subunit beta type-7 (Homo sapiens, UniProt Q99436); test: Inhibition of 20S constitutive proteasome beta 2 trypsin-like activity in human RPMI8226 cell lysates after 1 hr by coomassie brilliant blue staining-based fluorescence assay; type: subcellular, Lysate
# T6 sequence (Q99436 whole entry): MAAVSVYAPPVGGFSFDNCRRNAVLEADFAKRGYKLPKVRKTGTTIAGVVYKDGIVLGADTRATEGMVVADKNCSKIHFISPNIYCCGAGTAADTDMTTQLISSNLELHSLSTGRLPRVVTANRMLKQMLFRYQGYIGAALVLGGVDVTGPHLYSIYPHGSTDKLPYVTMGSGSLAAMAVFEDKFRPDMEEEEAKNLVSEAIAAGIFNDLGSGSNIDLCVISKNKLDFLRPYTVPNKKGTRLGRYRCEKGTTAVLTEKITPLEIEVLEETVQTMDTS
# [16] = target: T3, Proteasome subunit beta type-10; test: Inhibition of 20S immunoproteasome beta 2 (unknown origin) by cell based ABPP assay
# Summary of the method: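 Living RPMI-8226 cells, (5–8) ×10^5 cells/mL, exposed to inhibitor 1 h at 37 °C, washed, lysed in digitonin buffer 1 h on ice; residual activity labelled with cocktail ABPs, SDS-PAGE in-gel fluorescence, bands divided by mock, Coomassie staining to correct loading. IC50 from mean of three independent experiments.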
# [17] = target: T7, Proteasome subunit beta type-6 (Homo sapiens, UniProt P28072); test: Inhibition of 20S constitutive proteasome beta 1 caspase-like activity in human Raji cell lysates after 1 hr by competitive ABPP assay; type: subcellular, Lysate
# T7 sequence (P28072 whole entry): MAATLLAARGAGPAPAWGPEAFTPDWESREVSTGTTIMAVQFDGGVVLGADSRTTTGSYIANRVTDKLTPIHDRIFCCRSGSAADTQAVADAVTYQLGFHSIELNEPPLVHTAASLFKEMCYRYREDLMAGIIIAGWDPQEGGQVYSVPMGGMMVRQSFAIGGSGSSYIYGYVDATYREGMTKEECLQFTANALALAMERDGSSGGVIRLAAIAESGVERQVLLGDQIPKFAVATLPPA
# Summary of the method: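 Raji cells were sonicated in 3 volumes of Tris pH 7.5 lysis buffer containing DTT, MgCl₂, sucrose, 2 mM ATP and 0.05% digitonin. Lysate (5 μg protein, in buffer with 2 mM ATP and glycerol) was preincubated with inhibitor for 1 h at 37 °C, then with a cocktail of three fluorescent ABPs for 1 h. In-gel fluorescence densitometry was normalized to mock. IC50 came from the mean of three experiments.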
# [18] = organism: Homo sapiens; test: Selectivity ratio of IC50 for 20S immunoproteasome beta 5 in human Raji cell lysates to IC50 for 20S constitutive proteasome beta 2 trypsin-like activity in human Raji cells; type: cell-based
# [19] = organism: Homo sapiens; test: Selectivity ratio of IC50 for 20S immunoproteasome beta 1 in human Raji cell lysates to IC50 for 20S constitutive proteasome beta 2 trypsin-like activity in human Raji cells; type: cell-based
# [20] = organism: Homo sapiens; test: Selectivity ratio of IC50 for 20S immunoproteasome beta 2 in human Raji cell lysates to IC50 for 20S constitutive proteasome beta 2 trypsin-like activity in human Raji cells; type: cell-based
# [21] = target: T2, Proteasome subunit beta type-10 (Homo sapiens); test: Inhibition of Morp-Ala-Tyr(O-C2H4-BODIPY(FL))-1-DecAla-EK binding to immunoproteasome beta 2 in human Raji cell lysates at 0.3 uM by competitive ABPP assay; type: subcellular; conditions: Lysate; summary of the method: as §2
# [22] = target: T2, Proteasome subunit beta type-10 (Homo sapiens); test: Inhibition of Morp-Ala-Tyr(O-C2H4-BODIPY(FL))-1-DecAla-EK binding to 20S immunoproteasome beta 2 in human Raji cell lysates at 0.3 uM in presence of 3-probe mixture by competitive ABPP assay; type: subcellular; conditions: Lysate
# [23] = target: Proteasome Macropain subunit (Homo sapiens) (UniProt P49721); test: Inhibition of Morp-Ala-Tyr(O-C2H4-BODIPY(FL))-1-DecAla-EK binding to 20S constitutive proteasome beta 2 in human Raji cell lysates at 0.3 uM in presence of 3-probe mixture by competitive ABPP assay; type: subcellular; conditions: Lysate
# [24] = target: T2, Proteasome subunit beta type-10 (Homo sapiens); test: Binding affinity to 20S immunoproteasome beta 2 in human Raji cell lysates at 3 uM by ABPP assay; type: subcellular; conditions: Lysate
# Summary of the method: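 Raji lysate (5 μg total protein, Tris pH 7.5, DTT, MgCl₂, glycerol, 2 mM ATP) was labeled with the BODIPY(FL) probe for 1 h at 37 °C. […] The wet gel was scanned at Cy2 settings.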
Compound,IC50 [1] [µM],IC50 [2] [µM],IC50 [6] [µM],IC50 [7] [µM],IC50 [8] [µM],Ratio IC50 [9],Ratio IC50 [10],IC50 [11] [µM],IC50 [12] [µM],IC50 [13] [µM],Ratio IC50 [14],IC50 [15] [µM],IC50 [16] [µM],IC50 [17] [µM],Ratio IC50 [18],Ratio IC50 [19],Ratio IC50 [20],also measured
CC(C)C[C@H](NC(=O)[C@H](Cc1ccccc1)N=[N+]=[N-])C(=O)N[C@@H](CC(C)C)C(=O)N[C@H](/C=C/S(C)(=O)=O)Cc1ccc(CN)cc1,1.17,> 10,0.02,> 10,0.41,–,–,–,–,–,–,–,–,–,–,–,–,inhibition [3]: Active; inhibition [4]: Active; inhibition [5]: Active
CC(C)C[C@H](NC(=O)c1cnccn1)C(=O)N[C@@H](CC(C)C)C(=O)N[C@H](/C=C/S(C)(=O)=O)Cc1ccc(CN)cc1,> 100,> 10,2.9,> 10,> 10,> 600,40,> 100,> 100,> 10,> 600,> 10,6.5,> 100,> 600,> 600,17,–
CC(C)C[C@H](NC(=O)[C@H](Cc1ccccc1)N=[N+]=[N-])C(=O)N[C@@H](C)C(=O)N[C@H](/C=C/S(C)(=O)=O)Cc1ccc(CN)cc1,–,> 10,0.14,–,> 10,–,–,> 100,–,> 10,–,–,0.325,–,–,–,–,inhibition [21]: Active; inhibition [22]: Active; inhibition [23]: Active
CC1=CC(C)=N/C1=C(/CCCCc1cn(CCOc2ccc(C[C@H](NC(=O)[C@H](C)NC(=O)CN3CCOCC3)C(=O)N[C@@H](CC3CCCC4CCCCC43)C(=O)[C@@]3(C)CO3)cc2)nn1)c1c(C)cc(C)n1B(F)F (some centres undefined),–,–,–,–,–,–,–,–,–,–,–,–,–,–,–,–,–,Activity [24]: Active
COC[C@H](NC(=O)[C@H](CC(C)C)NC(=O)c1cnc(C)s1)C(=O)N[C@H](/C=C/S(C)(=O)=O)Cc1ccc(CN)cc1,57.1,> 10,4,> 10,> 10,590,> 14,> 100,45.3,> 10,> 1300,> 10,> 1,> 100,740,> 1300,52,–
CC(C)C[C@H](NC(=O)[C@H](Cc1ccccc1)N=[N+]=[N-])C(=O)NCC(=O)N[C@H](/C=C/S(C)(=O)=O)Cc1ccc(CN)cc1,12.7,> 10,2.5,> 10,> 10,276,224,> 100,8.6,> 10,> 2200,> 10,5.9,> 100,187,> 2200,54,–
